Compound activity: PubChem, Broad Institute
Pf Dd2 inh – blocks growth of Plasmodium falciparum Dd2 parasites | P. falciparum Dd2 growth, SYBR Green, 72 h; hits give low values | activity change, % at 10 µM | 94,000 tested, 2.3% active; in the data active = activity change below about -80%; inconclusive = no clear call, values can overlap the other calls
IDH1 R132H inh – blocks human IDH1 R132H reductase activity | diaphorase/resazurin fluorescence, 60 min | 70,000 tested, 0.18% active | AID 624101 | inhibition, % at 10 µM; in the data active = inhibition above about 34%; inconclusive = no clear call, values can overlap the other calls; inactive = below about 11%;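 also: 0% = DMSO and 100% = no enzyme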
Target sequence (O75874 whole entry R132H): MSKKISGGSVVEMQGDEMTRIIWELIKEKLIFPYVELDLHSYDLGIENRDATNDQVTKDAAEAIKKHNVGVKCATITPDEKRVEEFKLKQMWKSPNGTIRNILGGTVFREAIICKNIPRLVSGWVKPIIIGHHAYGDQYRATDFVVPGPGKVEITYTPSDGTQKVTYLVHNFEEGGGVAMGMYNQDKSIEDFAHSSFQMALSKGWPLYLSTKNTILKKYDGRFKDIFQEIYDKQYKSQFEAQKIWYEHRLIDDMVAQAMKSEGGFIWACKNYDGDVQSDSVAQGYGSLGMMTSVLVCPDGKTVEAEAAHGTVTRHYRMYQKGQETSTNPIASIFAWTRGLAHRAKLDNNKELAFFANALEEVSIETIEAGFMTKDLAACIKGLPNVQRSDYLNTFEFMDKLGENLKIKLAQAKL
T cruzi growth-1 – blocks T. cruzi growth in NIH3T3 culture. AID 624255. 77,000 tested, 5.9% active. T. cruzi beta-gal in NIH3T3, GalScreen luminescence, 90 h. inhibition, % at 8.34 µM;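 active = mean inhibition above about 93%, with at least 55% of replicates each passing it, limit read from the data, passing the limit was not always enough; inconclusive = only one of those two conditions holds; inactive = neither condition holds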
KDM4C inh – KDM4C (human) demethylase inhibition; Q9H3R0; GST-KDM4C 2-372, H3K9me3 peptide, LANCE TR-FRET; inhibition, % at 12.5 µM; 96,000 tested, 0.15% active; AID 720574;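 active = mean replicate inhibition above about 25%, with at least 55% of replicates also reaching it, limit read from the data, passing the limit was not always enough; inconclusive = only one of those two conditions met; inactive = neither condition met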
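Assay system: GST-GASC-1 enzyme fragment 2-372 | Amount: 10 nM enzyme | Medium: HEPES buffer, pH 7.5, plus ascorbate | Reagent: H3K9me3 peptide substrate, Fe(II), 2-oxoglutarate | Doses: Single-point compound screen | Incubation: 30 min demethylation and 1 h detection at room temperature | Measured by: LANCE TR-FRET, excitation 340 nm, emissions 618 and 671 nm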
T cruzi growth-2 – Trypanosoma cruzi proliferation inhibition. shares compounds with T cruzi growth-1. T. cruzi beta-gal in NIH3T3, GalScreen luminescence, 90 h. inhibition, % at 8.35 µM. 5,600 tested, 72% active. AID 651739;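 active = mean replicate inhibition above about 95% and at least 55% of replicates individually reaching it, limit read from the data; inconclusive = only one of the two criteria is met; inactive = neither criterion is met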
T cruzi growth-3 – inhibitors of T. cruzi proliferation; AID 651740; T. cruzi beta-gal in NIH3T3, GalScreen luminescence, 90 h; inhibition, % at 2.09 µM; shares compounds with T cruzi growth-1; 5,600 tested, 21% active;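 active = mean inhibition above about 95%, with at least 55% of replicates also reaching it, limit read from the data; inconclusive = meets just one of the two conditions; inactive = meets neither condition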;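 also: plate controls were neutral control median for no effect and positive control median for full effect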
3T3 cytotox – cytotoxicity in mouse NIH/3T3 fibroblasts; 5,600 tested, 14% active; cytotoxicity (signal decrease), % at 8.35 µM; shares compounds with T cruzi growth-1; NIH/3T3 viability, CellTiter-Glo ATP luminescence, 90 h;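 active = mean signal decrease across replicates above about 35% based on untreated-well scatter, with enough replicates individually passing, limit read from the data; inconclusive = no rule stated though some were filed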;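 also: 0% = median of neutral control wells and 100% = median of positive control wells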
3T3 cytotox 2 – kills mouse NIH/3T3 fibroblasts; AID 651744; shares compounds with T cruzi growth-1; inhibition, % at 24.9 µM; 5,600 tested, 56% active; NIH/3T3 viability, CellTiter-Glo ATP luminescence, 90 h;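 active = mean loss of cell viability signal at or above a set limit, and enough replicates individually reaching it; inconclusive = meets only the mean limit or only the replicate share; inactive = meets neither condition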;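 also: 0% = median of neutral control wells and 100% = median of positive control wells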
Starred values were filed as active, the others as inactive; u = inconclusive; x = no result given; + = active, no number. Shown are actives, neighbours in structure and some others; about 5.8% of the full set was active somewhere.

SMILES	Pf Dd2 inh	IDH1 R132H inh	T cruzi growth-1	KDM4C inh	T cruzi growth-2	T cruzi growth-3	3T3 cytotox	3T3 cytotox 2
O=C(C1CCCO1)N1N=C(c2c(-c3ccccc3)c3cc(Cl)ccc3[nH]c2=O)CC1c1ccco1 (stereo not given)	x	5	x	x	x	x	x	x
C[C@@H]1CCCCO[C@@H](CN(C)CC2CC2)[C@@H](C)CN([C@H](C)CO)C(=O)c2cc(NC(=O)Nc3ccccc3)ccc2O1	-84*	x	97*	-1	39	3	-2	7
O=C(Cc1ccccc1)N1CC[C@H]2[C@H](CO)Nc3ccc(C#Cc4cccc(F)c4)cc3[C@H]21	-59	x	x	-1	x	x	x	x
COC(=O)CNC(=O)c1ccc(S(=O)(=O)N2CCOCC2)cc1	x	0	x	x	x	x	x	x
Cc1cc(C)nc(SC(C)C(=O)Nc2ccccc2)n1 (stereo not given)	x	0	x	x	x	x	x	x
COCC(=O)N1[C@@H](C#N)[C@@H](c2ccc(C#Cc3ccccc3F)cc2)[C@@H]1CO	-7	x	106*	2	89	41	18	94*
O=c1cc(-c2ccc(O)c(O)c2)oc2c(C3O[C@H](CO)[C@H](O)[C@H](O)[C@H]3O)c(O)cc(O)c12 (stereo not given in full)	x	-1	x	x	x	x	x	x
COc1cc(OC)c2c(=O)c(OC)c(-c3ccccc3)oc2c1	x	0	x	x	x	x	x	x
COc1cc(NC(=O)C2CC=CCC2C(=O)O)ccc1NC(=O)c1ccccc1 (stereo not given)	x	0	x	x	x	x	x	x
O=C(c1ccccc1F)N1CC[C@H]2[C@H](CO)Nc3ccc(C#Cc4ccccc4)cc3[C@H]21	-39	x	108*	-1	111*	81	20	u
C[C@@H]1CN([C@@H](C)CO)C(=O)c2c(c3ccccc3n2C)-c2ccccc2CO[C@@H]1CN(C)S(=O)(=O)c1ccc([N+](=O)[O-])cc1	-77	x	x	0	x	x	x	x
C[C@@H]1CN([C@@H](C)CO)C(=O)c2cc(NC(=O)C3CCCCC3)ccc2O[C@@H]1CN(C)Cc1ccc(Cl)c(Cl)c1	1	1	u	1	103*	95	12	39*
CCC(=O)NC[C@@H]1[C@H](c2ccc(-c3cccc(F)c3)cc2)[C@@H](CO)N1C(=O)CC	1	x	101*	-1	-41	-73	-35	-30
C[C@H](CO)N1C[C@H](C)[C@@H](CN(C)C(=O)Nc2cc(F)ccc2F)Oc2cc(-c3ccc(C#N)cc3)ccc2S1(=O)=O	-58	x	118*	-2	101*	28	46*	83*
O=C(CN1C(=O)c2ccccc2C1=O)Nc1ccc(NC(=O)c2ccccc2F)cc1	x	0	x	x	x	x	x	x
C[C@H]1CCCCO[C@@H](CN(C)Cc2ccncc2)[C@@H](C)CN([C@@H](C)CO)C(=O)c2cc(NC(=O)Cc3ccccc3)ccc2O1	-55	4	99*	4	104*	86	-27	-16
COc1ccc(S(=O)(=O)N(C)C[C@H]2OCCCC[C@@H](C)Oc3ccc(NC(=O)Nc4ccccc4)cc3C(=O)N([C@@H](C)CO)C[C@@H]2C)cc1	-64	x	100*	-2	112*	1	8	u
CC(C)CC#Cc1cnc2c(c1)C(=O)N([C@H](C)CO)C[C@@H](C)[C@@H](CN(C)S(=O)(=O)c1ccccc1)O2	-23	1	83	1	x	x	x	x
CCC(=O)N1CCCCN2[C@H](CO)[C@H](c3ccc(C#Cc4ccccc4F)cc3)[C@H]2C1	-29	x	78	0	x	x	x	x
CS(=O)(=O)N(CC(=O)Nc1cccc2ccccc12)c1ccc(I)cc1	x	0	x	x	x	x	x	x
COCC(=O)N1[C@H](C#N)[C@H](c2ccccc2)[C@H]1CO	14	x	86	-6	x	x	x	x
CCC(=O)N1[C@@H](C#N)[C@@H](c2ccccc2-c2cccc(C)c2)[C@@H]1CO	-25	x	x	-1	x	x	x	x
COc1cccc(S(=O)(=O)N(C)C[C@H]2Oc3ncc(C#CC(C)C)cc3C(=O)N([C@@H](C)CO)C[C@@H]2C)c1	-64	-5	114*	0	83	53	-13	3
O=C(CSc1nnnn1-c1cccc(C(=O)O)c1)Nc1ccccc1F	x	0	x	x	x	x	x	x
O=C(CN1C(=O)c2ccccc2S1(=O)=O)Nc1ccc(Cl)c(Cl)c1	x	-1	x	x	x	x	x	x
SMILES	Pf Dd2 inh	IDH1 R132H inh	T cruzi growth-1	KDM4C inh	T cruzi growth-2	T cruzi growth-3	3T3 cytotox	3T3 cytotox 2
COc1ccc(NC(=O)Nc2ccc3c(c2)C(=O)N([C@@H](C)CO)C[C@@H](C)[C@H](CN(C)Cc2ccc(Cl)c(Cl)c2)OCCCC[C@H](C)O3)cc1	40	2	97*	1	99*	103*	18	21
CCCCCCCCC[C@@H](O)CC(=O)CCc1ccc(O)c(OC)c1	x	0	x	x	x	x	x	x
Cc1ccc(-c2ccc([C@@H]3[C@H](CO)N4CCCCN(C(=O)c5ccc(F)cc5)C[C@@H]34)cc2)cc1	-72	x	111*	-1	98*	65	u	103*
COc1cccc(NC(=O)N(C)C[C@@H]2Oc3ncc(C#Cc4ccc(F)cc4)cc3C(=O)N([C@@H](C)CO)C[C@H]2C)c1	-39	x	113*	-2	112*	111*	31	14
O=C([C@H]1N[C@H]2c3ccc(/C=C/c4ccccc4)c(=O)n3C[C@H]2[C@@H]1CO)N1CCCCC1	x	x	+	0	28	-31	-9	-18
O=C(C[C@H]1C[C@@H]2c3cc(NC(=O)c4ccc5c(c4)OCO5)ccc3O[C@@H]2[C@@H](CO)O1)NCc1ccc(Cl)cc1	-41	0	101*	1	101*	56	21	25
CCC(=O)N1CC[C@H]2[C@H](CO)Nc3ccc(-c4ccc(C(=O)N(C)C)cc4)cc3[C@H]21	11	x	107*	-1	104*	49	-22	-9
CCCc1cn([C@H]2C[C@@H]3O[C@H](CO)CC[C@@H]3O[C@@H]2CCc2ccc(-c3cccc(OC)c3)cc2)nn1	-69	x	x	x	x	x	x	x
COc1cccc(-c2ccc([C@H]3[C@H]4CN(C(=O)NC(C)C)CCCCN4[C@H]3CO)cc2)c1	17	x	91	0	x	x	x	x
Cc1ccccc1S(=O)(=O)N1CCCCN2[C@H](C1)[C@H](c1ccc(-c3cccc(F)c3)cc1)[C@@H]2CO	-33	x	103*	-1	103*	106*	-12	57*
